# Experimental data reported in ChEMBL document CHEMBL1782042, “Efficient microwave-assisted synthesis and antitumor activity of novel 4,4'-methylenebis[2-(3-aryl-4,5-dihydro-1H-pyrazol-5-yl)phenols]” (Eur J Med Chem, 2011).
# Legend:
# SF-295 = assay: Cytotoxicity against human SF295 cells; type: cell-based
# Outline: (§1)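 NCI 60 human tumour cell line screen, second stage at five concentrations (100, 10, 1.0, 0.1 and 0.01 μM). Continuous drug exposure for 48 h, with cell growth estimated by sulforhodamine B protein staining. GI50 is the drug concentration giving a 50% reduction in net protein increase relative to control cells over the incubation.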
# CAKI-1 = assay: Anticancer activity against human Caki1 cells after 48 hrs by sulforhodamine B assay; type: functional; conditions: CAKI-1, 48 h
# Outline: (§2)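 NCI 60-cell-line in vitro screen, second stage: five concentration levels (100, 10, 1.0, 0.1 and 0.01 μM) with 48 h continuous drug exposure. Cell growth was estimated by sulforhodamine B protein staining. GI50 is the drug concentration that gives a 50% reduction in net protein increase relative to control cells over the incubation.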
# SF-539 = assay: Anticancer activity against human SF539 cells after 48 hrs by sulforhodamine B assay; type: functional; conditions: SF-539, 48 h; outline: as §2
# SN12C = assay: Anticancer activity against human SN12C cells after 48 hrs by sulforhodamine B assay; type: functional; outline: as §2
# NCI-H23 = assay: Cytotoxicity against human NCI-H23 cells; type: cell-based; outline: as §1
# MDA-MB-231 = assay: Anticancer activity against human MDA-MB-231 cells after 48 hrs by sulforhodamine B assay; type: functional; conditions: MDA-MB-231, 48 h; outline: as §2
# MOLT-4 = assay: Anticancer activity against human MOLT4 cells after 48 hrs by sulforhodamine B assay; type: functional; conditions: MOLT-4, 48 h; outline: as §2
# UO-31 [1] = assay: Cytotoxicity against human UO31 cells; type: cell-based
# Outline: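 NCI 60 human tumour cell line screen; five concentration levels (100, 10, 1.0, 0.1 and 0.01 μM), 48 h continuous drug exposure. Cell growth estimated by sulforhodamine B (SRB) protein staining. GI50 taken as the drug concentration giving a 50% reduction in net protein increase relative to control cells over the incubation.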
# UO-31 [2] = assay: Anticancer activity against human UO31 cells after 48 hrs by sulforhodamine B assay; type: functional; conditions: UO-31, 48 h
# Outline: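 NCI 60-cell-line screen, second stage. Five concentration levels (100, 10, 1.0, 0.1 and 0.01 μM), 48 h continuous drug exposure. Cell growth was estimated by sulforhodamine B protein staining. GI50 is the concentration giving a 50% reduction in net protein increase relative to control cells over the drug incubation. Compounds entered this stage after an earlier single-dose screen.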
# OVCAR-4 = assay: Cytotoxicity against human OVCAR4 cells; type: cell-based; outline: as §1
# MCF7 = assay: Anticancer activity against human MCF7 cells after 48 hrs by sulforhodamine B assay; type: functional; conditions: MCF7, 48 h; outline: as §2
# RXF 393 = assay: Cytotoxicity against human RXF393 cells; type: cell-based; outline: as §1
smiles,measurement,setting,value
Oc1ccc(Cc2ccc(O)c(C3CC(c4ccc(Cl)cc4)=NN3)c2)cc1C1CC(c2ccc(Cl)cc2)=NN1 (configuration not stated),LC50,SF-295,> 100 µM
same,GI50,CAKI-1,2.67 µM
same,GI50,SF-539,5.82 µM
same,GI50,SN12C,2.86 µM
same,LC50,NCI-H23,> 100 µM
same,GI50,MDA-MB-231,2.65 µM
same,GI50,MOLT-4,2.7 µM
same,LC50,UO-31 [1],> 100 µM
same,GI50,UO-31 [2],3.04 µM
same,LC50,OVCAR-4,> 100 µM
same,GI50,MCF7,3.04 µM
same,LC50,RXF 393,> 100 µM
